Source: ChEMBL document CHEMBL4814000, “Discovery of β-carboline-(phenylsulfonyl)furoxan hybrids as potential anti-breast cancer agents” (Bioorg Med Chem Lett, 2021)
Active and inactive are the calls of the source. No cut-off for these calls is given here.

What was measured:
[1] = system: MDA-MB-231; experiment: Induction of cell cycle arrest in human MDA-MB-231 cells assessed as accumulation of cells at S phase at 0.15 uM after 72 hrs by propidium iodide staining based flow cytometry (reference value: 37.12 %); type: functional
Outline: (§1)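 Cell cycle: MDA-MB-231 cells held 72 h at 0, 0.15, 0.3 or 0.6 μM, harvested, PI-stained and analysed by flow cytometry for G1, S and G2/M percentages.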

[2] = system: MDA-MB-231; experiment: Induction of cell cycle arrest in human MDA-MB-231 cells assessed as accumulation of cells at G1 phase at 0.3 uM after 72 hrs by propidium iodide staining based flow cytometry (reference value: 51.97 %); type: functional; outline: as §1
[3] = system: MDA-MB-231; experiment: Induction of cell cycle arrest in human MDA-MB-231 cells assessed as accumulation of cells at S phase at 0.3 uM after 72 hrs by propidium iodide staining based flow cytometry (reference value: 37.12 %); type: functional; outline: as §1
[4] = system: MDA-MB-231; experiment: Antiproliferative activity against human MDA-MB-231 cells assessed as reduction in cell viability incubated for 72 hrs by CCK-8 assay; type: functional, cell-based; conditions: MDA-MB-231, 72 h
Outline: (§2)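 CCK-8 viability assay on MCF-7 or MDA-MB-231 cells after 72 h compound exposure; IC50 taken as half inhibitory concentration, reported as mean ± SD of three independent experiments.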

[5] = system: MDA-MB-231; experiment: Induction of apoptosis in human MDA-MB-231 cells assessed as necrotic cells at 0.6 uM incubated for 72 hrs by annexin V-FITC staining based flow cytometry (reference value: 1.05%); type: functional
[6] = system: MDA-MB-231; experiment: Induction of cell cycle arrest in human MDA-MB-231 cells assessed as accumulation of cells at G2/M phase at 0.6 uM after 72 hrs by propidium iodide staining based flow cytometry (reference value: 10.90 %); type: functional; outline: as §1
[7] = Nitric oxide releasing activity assessed as amount of NO release measured at 3 hrs by Griess assay; type: functional
Outline: (§3)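 Griess assay measuring NO released by compounds in vitro over time; values are averages of three independent experiments.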

[8] = system: MDA-MB-231; experiment: Inhibition of cell adhesion in human MDA-MB-231 cells measured for 24 hrs by phase-contrast microscope method; type: functional, cell-based; conditions: dose 0.15-0.6 µM
Outline: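 Adhesion: MDA-MB-231 cells incubated with 0, 0.15, 0.3 or 0.6 μM, non-adherent cells washed off with PBS, attached cells counted by phase contrast microscopy; mean ± SD of three independent experiments.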

[9] = system: MDA-MB-231; experiment: Induction of DNA damage in human MDA-MB-231 cells assessed as increase in tail DNA measured at 0.15 to 0.6 uM after 72 hrs by neutral comet assay; type: functional, cell-based; conditions: dose 0.15-0.6 µM
Outline: (§4)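 Neutral comet assay for double-strand breaks in MDA-MB-231 cells incubated 72 h; head DNA%, tail DNA%, tail moment and Olive tail moment scored, the moments in arbitrary units; mean ± SD of three independent experiments, p < 0.05 versus control.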

[10] = system: MDA-MB-231; experiment: Induction of cell cycle arrest in human MDA-MB-231 cells assessed as accumulation of cells at G1 phase at 0.15 uM after 72 hrs by propidium iodide staining based flow cytometry (reference value: 51.97 %); type: functional; outline: as §1
[11] = system: MDA-MB-231; experiment: Induction of apoptosis in human MDA-MB-231 cells assessed as necrotic cells at 0.3 uM incubated for 72 hrs by annexin V-FITC staining based flow cytometry (reference value: 1.05%); type: functional
[12] = system: MDA-MB-231; experiment: Induction of cell cycle arrest in human MDA-MB-231 cells assessed as accumulation of cells at G2/M phase at 0.15 uM after 72 hrs by propidium iodide staining based flow cytometry (reference value: 10.90 %); type: functional; outline: as §1
[13] = system: MCF7; experiment: Antiproliferative activity against human MCF7 cells assessed as reduction in cell viability incubated for 72 hrs by CCK-8 assay; type: functional, cell-based; conditions: MCF7, 72 h; outline: as §2
[14] = system: MDA-MB-231; experiment: Induction of apoptosis in human MDA-MB-231 cells assessed as late apoptotic cells at 0.3 uM incubated for 72 hrs by annexin V-FITC staining based flow cytometry (reference value: 1.67%); type: functional
[15] = system: MDA-MB-231; experiment: Induction of cell cycle arrest in human MDA-MB-231 cells assessed as accumulation of cells at G1 phase at 0.6 uM after 72 hrs by propidium iodide staining based flow cytometry (reference value: 51.97 %); type: functional; outline: as §1
[16] = system: MDA-MB-231; experiment: Induction of apoptosis in human MDA-MB-231 cells assessed as late apoptotic cells at 0.6 uM incubated for 72 hrs by annexin V-FITC staining based flow cytometry (reference value: 1.67%); type: functional
[17] = system: MDA-MB-231; experiment: Induction of apoptosis in human MDA-MB-231 cells assessed as early apoptotic cells at 0.15 uM incubated for 72 hrs by annexin V-FITC staining based flow cytometry (reference value: 3.42%); type: functional
[18] = system: MDA-MB-231; experiment: Induction of DNA damage in human MDA-MB-231 cells assessed as double-strand DNA breaks measured at 0.15 to 0.6 uM after 72 hrs by neutral comet assay; type: functional, cell-based; conditions: dose 0.15-0.6 µM; outline: as §4
[19] = system: MDA-MB-231; experiment: Induction of apoptosis in human MDA-MB-231 cells assessed as viable cells at 0.15 uM incubated for 72 hrs by annexin V-FITC staining based flow cytometry (reference value: 93.86%); type: functional; conditions: read-out: Activity
[20] = system: MDA-MB-231; experiment: Induction of apoptosis in human MDA-MB-231 cells assessed as viable cells at 0.6 uM incubated for 72 hrs by annexin V-FITC staining based flow cytometry (reference value: 93.86%); type: functional; conditions: read-out: Activity
[21] = system: MDA-MB-231; experiment: Induction of apoptosis in human MDA-MB-231 cells assessed as late apoptotic cells at 0.15 uM incubated for 72 hrs by annexin V-FITC staining based flow cytometry (reference value: 1.67%); type: functional
[22] = system: MDA-MB-231; experiment: Induction of DNA damage in human MDA-MB-231 cells assessed as reduction in head DNA measured at 0.15 to 0.6 uM after 72 hrs by neutral comet assay; type: functional, cell-based; conditions: dose 0.15-0.6 µM; outline: as §4
[23] = system: MDA-MB-231; experiment: Induction of apoptosis in human MDA-MB-231 cells assessed as necrotic cells at 0.15 uM incubated for 72 hrs by annexin V-FITC staining based flow cytometry (reference value: 1.05%); type: functional
[24] = Nitric oxide releasing activity assessed as amount of NO release measured up to 24 hrs by Griess assay; type: functional; conditions: time hrs <=24; outline: as §3
[25] = system: MDA-MB-231; experiment: Induction of apoptosis in human MDA-MB-231 cells assessed as early apoptotic cells at 0.6 uM incubated for 72 hrs by annexin V-FITC staining based flow cytometry (reference value: 3.42%); type: functional
[26] = system: MDA-MB-231; experiment: Induction of apoptosis in human MDA-MB-231 cells assessed as viable cells at 0.3 uM incubated for 72 hrs by annexin V-FITC staining based flow cytometry (reference value: 93.86%); type: functional; conditions: read-out: Activity
[27] = system: MDA-MB-231; experiment: Induction of ROS generation in human MDA-MB-231 cells at 0.6 uM incubated for 72 hrs by DCFH-DA staining-based flow cytometric analysis (reference value: 3.04 %); type: functional
Outline: (§5)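 MDA-MB-231 cells exposed 72 h, then loaded with DCFH-DA and read on a FACScan flow cytometer as percent DCFH-DA-positive cells against DMSO-treated control; mean ± SD of three independent experiments.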

[28] = system: MDA-MB-231; experiment: Antiinvasive activity against human MDA-MB-231 cells assessed as reduction in invasion incubated for 24 hrs by crystal violet staining based transwell assay; type: functional, cell-based; conditions: dose microM <=0.6, time 24.0 hrs
Outline: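 Transwell: MDA-MB-231 cells seeded in chambers with 0, 0.15, 0.3 or 0.6 μM for 24 h; cells crossing stained with crystal violet, imaged and counted; mean ± SD of three independent experiments.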

[29] = system: MDA-MB-231; experiment: Induction of cell cycle arrest in human MDA-MB-231 cells assessed as accumulation of cells at G2/M phase at 0.3 uM after 72 hrs by propidium iodide staining based flow cytometry (reference value: 10.90 %); type: functional; outline: as §1
[30] = system: MDA-MB-231; experiment: Inhibition of cell migration in human MDA-MB-231 cells assessed as inhibition of wound healing rate measured for 24 hrs by phase contrast microscopy; type: functional, cell-based
Outline: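 Wound-healing: scratches made with pipette tips across MDA-MB-231 monolayers, then 24 h incubation at 0, 0.15, 0.3 or 0.6 μM; closure imaged by phase contrast microscopy and expressed as wound-healing rate; mean ± SD of three independent experiments.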

[31] = system: MDA-MB-231; experiment: Induction of DNA damage in human MDA-MB-231 cells assessed as increase olive tail moment measured at 0.15 to 0.6 uM after 72 hrs by neutral comet assay; type: functional, cell-based; conditions: dose 0.15-0.6 µM; outline: as §4
[32] = system: MDA-MB-231; experiment: Induction of ROS generation in human MDA-MB-231 cells incubated for 72 hrs by DCFH-DA staining-based flow cytometric analysis relative to control; type: functional, cell-based; conditions: dose microM <=0.6, time 72.0 hrs; outline: as §5
[33] = system: MDA-MB-231; experiment: Induction of DNA damage in human MDA-MB-231 cells assessed as increase in tail moment measured at 0.15 to 0.6 uM after 72 hrs by neutral comet assay; type: functional, cell-based; conditions: dose 0.15-0.6 µM; outline: as §4
[34] = system: MDA-MB-231; experiment: Induction of cell cycle arrest in human MDA-MB-231 cells assessed as accumulation of cells at S phase at 0.6 uM after 72 hrs by propidium iodide staining based flow cytometry (reference value: 37.12 %); type: functional; outline: as §1
[35] = system: MDA-MB-231; experiment: Induction of apoptosis in human MDA-MB-231 cells assessed as early apoptotic cells at 0.3 uM incubated for 72 hrs by annexin V-FITC staining based flow cytometry (reference value: 3.42%); type: functional

SMILES: COc1ccc(-c2nc(C(=O)NCCCOc3no[n+]([O-])c3S(=O)(=O)c3ccccc3)cc3c2[nH]c2ccccc23)cc1
- Activity [1]: 35.82%
- Activity [2]: 42.88%
- Activity [3]: 37.2%
- IC50 [4]: 620 nM
- Activity [5]: 1.61%
- Activity [6]: 23.54%
- Activity [7]: 65 µM/L
- inhibition [8]: Dose-Dependent Effect
- Activity [9]: Active
- Activity [10]: 50.54%
- Activity [11]: 3.7%
- Activity [12]: 13.64%
- IC50 [13]: 890 nM
- Activity [14]: 9.92%
- Activity [15]: 40.59%
- Activity [16]: 24.3%
- Activity [17]: 8.28%
- Activity [18]: Active
- viability at 0.15 µM [19]: 83.6%
- viability at 0.6 µM [20]: 44.2%
- Activity [21]: 4.39%
- Activity [22]: Active
- Activity [23]: 3.68%
- Activity [24]: Active
- Activity [25]: 29.88%
- viability at 0.3 µM [26]: 72.3%
- Activity [27]: 51.62%
- Activity [28]: Active
- Activity [29]: 19.92%
- inhibition [30]: Dose-Dependent Effect
- Activity [31]: Active
- Activity [32]: Dose-Dependent Effect
- Activity [33]: Active
- Activity [34]: 35.87%
- Activity [35]: 14.07%
